Source: ChEMBL document CHEMBL2203086, “Structure-Based Discovery of a Novel Pentamidine-Related Inhibitor of the Calcium-Binding Protein S100B” (ACS Med Chem Lett, 2012)

What was measured:
[1] = Binding affinity to rat/bovine recombinant S100B expressed in Escherichia coli [HMS174(DE3)strain] by NMR spectroscopy
[2] = Destabilization of rat/bovine S100B assessed as change in melting temperature by differential scanning calorimetry
Summary of the method: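 DSC on S100B dialyzed into 5 mM HEPES pH 7.2, 15 mM NaCl, 10 mM CaCl2, 0.5 mM TCEP, at 40-50 µM per monomer. Compound prepared in dialysis buffer, 200 µM final. Buffer reference scans subtracted and data normalized to protein concentration. Apparent Tm taken from peak maxima, compared against ligand-free S100B.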

Malme-3M [3] = assay: Growth inhibition of human MALME-3M cells transfected with S100B siRNA after 4 days by SYBR green assay; format: functional, cell-based
Summary of the method: (§1)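 MALME-3M melanoma cells, stable hairpin-vector lines with scrambled control siRNA (high S100B) or S100B knockdown siRNA (clone #7), grown in IMDM with 20% FBS, neomycin omitted during assay. Seeded in 384-well plates and grown 24 h at 37 °C, 5% CO2. Compound added, DMSO in controls, then 4 days incubation. Lysed with 1.2% Igepal plus SYBR Green I (1:10,000) for 24 h. Fluorescence read at 485/520 nm as a DNA/cell-number measure, and IC50 derived.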

Malme-3M [4] = assay: Growth inhibition of human MALME-3M cells overexpressing calcium-binding protein S100B after 4 days by SYBR green assay; format: functional, cell-based; summary of the method: as §1
[5] = Binding affinity to rat/bovine recombinant S100B at weaker site expressed in Escherichia coli [HMS174(DE3)strain] by NMR spectroscopy
[6] = Binding affinity to rat/bovine recombinant S100B at tight site expressed in Escherichia coli [HMS174(DE3)strain] by NMR spectroscopy
[7] = Homo sapiens, Malme-3M, 96 h, read-out: IC50

| Structure (SMILES) | Kd ([1]; read-out: Kd) [µM] | ΔTm [2] [°C] | IC50 (Malme-3M [3]; [7]) [µM] | IC50 (Malme-3M [4]; [7]) [µM] | Kd [5] [µM] | Kd [6] [µM] | Kd [1] | IC50 (Malme-3M [3]; malme-3m) | IC50 (Malme-3M [4]; malme-3m) |
| --- | --- | --- | --- | --- | --- | --- | --- | --- | --- |
| N=C(N)c1ccc(OCCCCCCCOc2ccc(C(=N)N)cc2)cc1 [HEPTAMIDINE] | 6.9 | 18.3 | 6.8 | 4.2 | – | – | – | – | – |
| N=C(N)c1ccc(OCCCCCOc2ccc(C(=N)N)cc2)cc1 [PENTAMIDINE] | – | 1 | 12.2 | 10.2 | 40 | 0.13 | – | – | – |
| N=C(N)c1ccc(OCCCCCCOc2ccc(C(=N)N)cc2)cc1 [HEXAMIDINE] | – | – | – | – | – | – | Not Active | Not Active | Not Active |
